Calls of active or inactive are those of the source. The calls are words filed in the database; no cut-off is given here.
Legend:
Mus musculus [1] = assay: Antiinflammatory activity in mouse assessed as inhibition of xylene-induced ear edema at 100 mg/kg, ip after 0.5 hrs relative to control; format: functional; conditions: route intraperitoneal
Method in brief: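 Kunming mice, 20-25 g, 10 per group. Freshly prepared DMSO solution given i.p. at 0.05 mL/20 g; vehicle-only (DMSO) controls. Xylene ear edema test run 0.5 h after dosing; mice killed 30 min after xylene, 7 mm plugs cut from treated and untreated ears, and edema taken as the plug weight difference. Reported as % edema reduction versus vehicle.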

Mus musculus [2] = assay: Antiinflammatory activity in mouse assessed as inhibition of xylene-induced ear edema at 200 mg/kg, po administered 5 hrs before xylene challenge measured after 3 hrs post dose; format: functional
Method in brief: (§1)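 Kunming mice, 20-25 g, 10 per group. Compound homogenized in 0.5% CMC-Na and given orally at 0.2 mL/10 g; vehicle controls got 0.5% CMC-Na. Xylene applied 1, 2, 3, 4, 5 or 24 h after dosing (3 h for 50 and 100 mg/kg). Killed 30 min later; 7 mm ear plugs weighed, treated minus untreated. Result given as % edema reduction versus CMC-Na controls.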

Mus musculus [3] = assay: Antiinflammatory activity in mouse assessed as inhibition of xylene-induced ear edema at 200 mg/kg, po administered 24 hrs before xylene challenge measured after 3 hrs post dose; format: functional; method in brief: as §1
Mus musculus [4] = assay: Antiinflammatory activity in mouse assessed as inhibition of xylene-induced ear edema at 200 mg/kg, po administered 1 hr before xylene challenge measured after 3 hrs post dose; format: functional; method in brief: as §1
Mus musculus [5] = assay: Antiinflammatory activity in mouse assessed as inhibition of xylene-induced ear edema at 200 mg/kg, po administered 4 hrs before xylene challenge measured after 3 hrs post dose; format: functional; method in brief: as §1
Mus musculus [6] = assay: Antiinflammatory activity in mouse assessed as inhibition of xylene-induced ear edema at 200 mg/kg, po administered 2 hrs before xylene challenge measured after 3 hrs post dose; format: functional; method in brief: as §1
Mus musculus [7] = assay: Antiinflammatory activity in mouse assessed as inhibition of xylene-induced ear edema at 100 mg/kg, po administered 3 hrs before xylene challenge measured after 3 hrs post dose; format: functional; method in brief: as §1
Mus musculus [8] = assay: Antiinflammatory activity in mouse assessed as inhibition of xylene-induced ear edema at 200 mg/kg, po administered 3 hrs before xylene challenge measured after 3 hrs post dose; format: functional; method in brief: as §1
Mus musculus [9] = assay: Antiinflammatory activity in mouse assessed as inhibition of xylene-induced ear edema at 50 mg/kg, po administered 3 hrs before xylene challenge measured after 3 hrs post dose; format: functional; method in brief: as §1
Mus musculus [10] = assay: Antiinflammatory activity in mouse assessed as inhibition of xylene-induced ear edema at 200 mg/kg, po administered 1 to 24 hrs before xylene challenge measured after 4 hrs post dose; format: functional, organism-based; design: dose 200 mg/kg; method in brief: as §1

SMILES: COc1ccc(Oc2nn3c(N)nnc3c3ccccc23)cc1
- inhibition in vivo at 100 mg/kg (Mus musculus [1]): 44%

SMILES: Nc1nnc2c3ccccc3c(Oc3cccc(Cl)c3)nn12
- inhibition in vivo at 100 mg/kg (Mus musculus [1]): 68.8%

SMILES: CCCCCCCOc1nn2c(N)nnc2c2ccccc12
- inhibition in vivo at 100 mg/kg (Mus musculus [1]): 65.7%

SMILES: Nc1nnc2c3ccccc3c(Oc3ccc(Cl)cc3)nn12
- inhibition in vivo at 100 mg/kg (Mus musculus [1]): 75%

SMILES: Nc1nnc2c3ccccc3c(Oc3ccc(F)cc3)nn12
- inhibition in vivo at 100 mg/kg (Mus musculus [1]): 48.8%

SMILES: CCCCCCCCOc1nn2c(N)nnc2c2ccccc12
- inhibition in vivo at 100 mg/kg (Mus musculus [1]): 58%

SMILES: Nc1ccc(Oc2nn3c(N)nnc3c3ccccc23)cc1
- inhibition in vivo at 200 mg/kg (Mus musculus [2]): 55.9%
- inhibition in vivo at 200 mg/kg (Mus musculus [3]): 18.9%
- inhibition in vivo at 200 mg/kg (Mus musculus [4]): 60.5%
- inhibition in vivo at 200 mg/kg (Mus musculus [5]): 80.6%
- inhibition in vivo at 200 mg/kg (Mus musculus [6]): 81.3%
- inhibition in vivo at 100 mg/kg (Mus musculus [7]): 37.9%
- inhibition in vivo at 100 mg/kg (Mus musculus [1]): 83%
- inhibition in vivo at 200 mg/kg (Mus musculus [8]): 84.3%
- inhibition in vivo at 50 mg/kg (Mus musculus [9]): 22.8%

SMILES: CCCCOc1nn2c(N)nnc2c2ccccc12
- inhibition in vivo at 100 mg/kg (Mus musculus [1]): 67.6%

SMILES: Nc1nnc2c3ccccc3c(Oc3ccc(Cl)cc3Cl)nn12
- inhibition in vivo at 100 mg/kg (Mus musculus [1]): 40.4%

SMILES: Nc1ccccc1Oc1nn2c(N)nnc2c2ccccc12
- inhibition in vivo at 100 mg/kg (Mus musculus [1]): 38.4%

SMILES: Nc1nnc2c3ccccc3c(Oc3ccccc3Cl)nn12
- inhibition in vivo at 200 mg/kg (Mus musculus [2]): 57.2%
- inhibition in vivo at 200 mg/kg (Mus musculus [3]): 8.24%
- inhibition in vivo at 200 mg/kg (Mus musculus [4]): 52.7%
- inhibition in vivo at 200 mg/kg (Mus musculus [5]): 64.1%
- inhibition in vivo at 200 mg/kg (Mus musculus [6]): 59%
- inhibition in vivo at 100 mg/kg (Mus musculus [7]): 46.7%
- inhibition in vivo at 100 mg/kg (Mus musculus [1]): 81.2%
- inhibition in vivo at 200 mg/kg (Mus musculus [8]): 75%
- inhibition (Mus musculus [10]): Active
- inhibition in vivo at 50 mg/kg (Mus musculus [9]): 30.8%

SMILES: Cc1ccccc1Oc1nn2c(N)nnc2c2ccccc12
- inhibition in vivo at 100 mg/kg (Mus musculus [1]): 68.3%

SMILES: Cc1ccc(Oc2nn3c(N)nnc3c3ccccc23)cc1
- inhibition in vivo at 100 mg/kg (Mus musculus [1]): 52.7%

SMILES: Cc1cccc(Oc2nn3c(N)nnc3c3ccccc23)c1
- inhibition in vivo at 100 mg/kg (Mus musculus [1]): 68%

SMILES: CC(C)Oc1nn2c(N)nnc2c2ccccc12
- inhibition in vivo at 100 mg/kg (Mus musculus [1]): 39.4%

SMILES: Nc1nnc2c3ccccc3c(Oc3ccccc3)nn12
- inhibition in vivo at 100 mg/kg (Mus musculus [1]): 55%

SMILES: CCCCCCOc1nn2c(N)nnc2c2ccccc12
- inhibition in vivo at 100 mg/kg (Mus musculus [1]): 39.5%

SMILES: Nc1cccc(Oc2nn3c(N)nnc3c3ccccc23)c1
- inhibition in vivo at 100 mg/kg (Mus musculus [1]): 68%

SMILES: CC(C)Cc1ccc(C(C)C(=O)O)cc1 (centres undefined) [IBUPROFEN]
- inhibition in vivo at 200 mg/kg (Mus musculus [2]): 23.4%
- inhibition in vivo at 200 mg/kg (Mus musculus [3]): 13.2%
- inhibition in vivo at 200 mg/kg (Mus musculus [4]): 29.6%
- inhibition in vivo at 200 mg/kg (Mus musculus [5]): 36.3%
- inhibition in vivo at 200 mg/kg (Mus musculus [6]): 38.6%
- inhibition in vivo at 100 mg/kg (Mus musculus [7]): 26.9%
- inhibition in vivo at 100 mg/kg (Mus musculus [1]): 61.2%
- inhibition in vivo at 200 mg/kg (Mus musculus [8]): 64.6%

SMILES: Nc1nnc2c3ccccc3c(Oc3ccc(Br)cc3)nn12
- inhibition in vivo at 100 mg/kg (Mus musculus [1]): 48.4%

Reference: ChEMBL document CHEMBL1275298, “Synthesis and anti-inflammatory activity evaluation of some novel 6-alkoxy(phenoxy)-[1,2,4]triazolo[3,4-a]phthalazine-3-amine derivatives” (2010)
